# Source: ChEMBL document CHEMBL1136878, “6-amino-4-oxo-1,3-diphenyl-2-thioxo-1,2,3,4-tetrahydropyrimidine-5-carbonyl derivatives as a new class of potent inhibitors of Interleukin-8-induced neutrophil chemotaxis” (Bioorg Med Chem, 2009)
# Activity calls are given as the source filed them. The rule behind the calls is not given here.
# What was measured:
# [1] = tested on: Neutrophil; assay: Inhibition of chemotaxis in human neutrophils assessed as inhibition of fMLP-induced migration by Boyden chamber assay; assay type: functional, cell-based
# Summary of the method: (§1)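 Donor blood neutrophils (dextran sedimentation, Ficoll-Hypaque, hypotonic lysis; >97% pure), preincubated with compound 15 min at room temperature. 4 × 10^5 cells in upper compartment of blind-well chamber, 3 µm cellulose ester filter. Lower compartment: IL-8 10^-9 M, fMLP 10^-8 M or C5a 10^-9 M. Incubation 37 °C, 45 min. Leading-front distance read at ×400, five fields/filter, duplicates. Net migration = stimulated minus spontaneous. IC50 by nonlinear regression, mean of ≥3 experiments.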
# [2] = Cytotoxicity against human neutrophils assessed as cell viability by ethidium bromide-fluorescein diacetate test; assay type: cell-based, Neutrophil; set-up: concentration or dose not given beside the values; settings: read-out: Activity
# Summary of the method: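 Neutrophils (2 × 10^6/mL) from healthy donor blood, incubated 2 h at 37 °C in CO2 atmosphere with compounds. Cells then stained with fluorescein diacetate/ethidium bromide in HBSS, 10 min at room temperature. Scored under UV dark-field: green = intact membrane (viable), red nucleus = necrotic; percentage viable cells.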
# [3] = tested on: Neutrophil; assay: Inhibition of chemotaxis in human neutrophils assessed as inhibition of IL8-induced migration by Boyden chamber assay; assay type: functional, cell-based; summary of the method: as §1
# [4] = tested on: Mus musculus; assay: Inhibition of chemotaxis in zymosan-induced peritonitis Swiss mouse model assessed as number of peritoneal cells per cavity at 3 mg/kg, po pretreated 1 hr before zymosan-challenge measured 4 hrs post inducer challenge (Rvb=31.5+/-1.2 million); assay type: functional
# [5] = tested on: Mus musculus; assay: Inhibition of chemotaxis in zymosan-induced peritonitis Swiss mouse model assessed as peritoneal protein concentration at 3 mg/kg, po pretreated 1 hr before zymosan-challenge measured 4 hrs post inducer challenge (Rvb=1961+/-160 µg/mL)
# [6] = tested on: Mus musculus; assay: Inhibition of chemotaxis in zymosan-induced peritonitis Swiss mouse model assessed as number of peritoneal granulocytes per cavity at 3 mg/kg, po pretreated 1 hr before zymosan-challenge measured 4 hrs post inducer challenge (Rvb=27.1+/-3.5 million); assay type: functional
# [7] = tested on: Neutrophil; assay: Inhibition of chemotaxis in human neutrophils assessed as inhibition of C5a-induced migration by Boyden chamber assay; assay type: functional, cell-based; summary of the method: as §1
# [8] = target: T1, C-X-C chemokine receptor type 2 (Homo sapiens) (UniProt P25025); assay: Binding affinity to CXCR2
# T1 sequence (whole entry): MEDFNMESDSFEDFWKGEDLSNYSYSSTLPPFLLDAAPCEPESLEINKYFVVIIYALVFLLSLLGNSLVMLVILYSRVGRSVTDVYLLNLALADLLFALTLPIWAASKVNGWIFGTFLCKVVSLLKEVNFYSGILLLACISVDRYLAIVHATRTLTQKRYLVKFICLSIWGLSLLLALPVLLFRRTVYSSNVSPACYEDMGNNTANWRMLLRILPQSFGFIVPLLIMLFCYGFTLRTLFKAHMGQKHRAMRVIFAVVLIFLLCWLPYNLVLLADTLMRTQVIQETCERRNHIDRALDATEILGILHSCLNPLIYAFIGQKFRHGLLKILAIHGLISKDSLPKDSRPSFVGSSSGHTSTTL
# [9] = target: T2, C-X-C chemokine receptor type 1 (Homo sapiens) (UniProt P25024); assay: Binding affinity to CXCR1
# T2 sequence (whole entry): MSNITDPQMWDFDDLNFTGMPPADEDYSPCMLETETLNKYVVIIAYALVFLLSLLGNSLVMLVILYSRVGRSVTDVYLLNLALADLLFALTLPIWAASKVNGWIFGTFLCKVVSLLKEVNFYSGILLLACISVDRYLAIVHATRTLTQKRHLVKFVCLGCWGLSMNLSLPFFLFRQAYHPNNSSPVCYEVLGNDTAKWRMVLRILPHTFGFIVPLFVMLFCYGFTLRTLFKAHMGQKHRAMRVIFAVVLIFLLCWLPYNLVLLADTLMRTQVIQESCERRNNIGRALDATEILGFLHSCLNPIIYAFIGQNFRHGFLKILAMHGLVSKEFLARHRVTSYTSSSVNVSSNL
# [10] = tested on: Mus musculus; assay: Inhibition of chemotaxis in zymosan-induced peritonitis Swiss mouse model assessed as number of peritoneal granulocytes per cavity at 50 mg/kg, po pretreated 1 hr before zymosan-challenge measured 4 hrs post inducer challenge (Rvb=27.1+/-3.5 million); assay type: functional
# [11] = tested on: Mus musculus; assay: Inhibition of chemotaxis in zymosan-induced peritonitis Swiss mouse model assessed as number of peritoneal cells per cavity at 50 mg/kg, po pretreated 1 hr before zymosan-challenge measured 4 hrs post inducer challenge (Rvb=31.5+/-1.2 million); assay type: functional
# [12] = tested on: Mus musculus; assay: Inhibition of chemotaxis in zymosan-induced peritonitis Swiss mouse model assessed as peritoneal protein concentration at 50 mg/kg, po pretreated 1 hr before zymosan-challenge measured 4 hrs post inducer challenge (Rvb=1961+/-[…]); assay type: functional
Structure (SMILES),Activity [1],viability [2] [%],IC50 [3] [nM],other results
COC(=O)c1c(NCCc2ccc(S(N)(=O)=O)cc2)n(-c2ccccc2)c(=S)n(-c2ccccc2)c1=O,inactive,≥ 94,10.8,
CCOC(=O)c1c(NCCCN(C)C)n(-c2ccccc2)c(=S)n(-c2ccccc2)c1=O,inactive,≥ 94,3.89,
CCOC(=O)c1c(NCCN2CCOCC2)n(-c2ccccc2)c(=S)n(-c2ccccc2)c1=O,inactive,≥ 94,172,
C[C@@H]1C[C@H]2[C@@H]3CCC4=CC(=O)C=C[C@]4(C)[C@@]3(F)[C@@H](O)C[C@]2(C)[C@@]1(O)C(=O)CO [DEXAMETHASONE],,,,Activity [4]: 22 million; Activity [5]: 1400 µg/mL; Activity [6]: 18.5 million
CCN(CC)CCNc1c(C(=O)OC(C)C)c(=O)n(-c2ccccc2)c(=S)n1-c1ccccc1,inactive,≥ 94,0.21,Activity [7]: inactive
CCOC(=O)c1c(NCCNc2ccccc2)n(-c2ccccc2)c(=S)n(-c2ccccc2)c1=O,inactive,≥ 94,0.61,Activity [8]: inactive; Activity [9]: inactive
COC(=O)c1c(NCCc2c[nH]c3ccccc23)n(-c2ccccc2)c(=S)n(-c2ccccc2)c1=O,inactive,≥ 94,29.6,
COC(=O)c1c(NCC(OC)OC)n(-c2ccccc2)c(=S)n(-c2ccccc2)c1=O,inactive,≥ 94,31.2,
CCOC(=O)c1c(NCCOC)n(-c2ccccc2)c(=S)n(-c2ccccc2)c1=O,inactive,≥ 94,1.36,Activity [8]: inactive; Activity [9]: inactive
CCOC(=O)c1c(NCCN(C)C)n(-c2ccccc2)c(=S)n(-c2ccccc2)c1=O,inactive,≥ 94,0.1,Activity [7]: inactive
CCOC(=O)c1c(NCCN(CC)CC)n(-c2ccccc2)c(=S)n(-c2ccccc2)c1=O,inactive,≥ 94,0.02,Activity [8]: inactive; Activity [7]: inactive; Activity [10]: 17.7 million; Activity [9]: inactive; Activity [11]: 23.8 million; Activity [12]: 1520 µg/mL
CC(=O)c1c(NCCN(C)C)n(-c2ccccc2)c(=S)n(-c2ccccc2)c1=O,inactive,≥ 94,6.86,
CCOC(=O)c1c(NCCc2ccccn2)n(-c2ccccc2)c(=S)n(-c2ccccc2)c1=O,inactive,≥ 94,0.49,Activity [8]: inactive; Activity [9]: inactive
CC(=O)c1c(N2CCN(C)CC2)n(-c2ccccc2)c(=S)n(-c2ccccc2)c1=O,inactive,≥ 94,14.8,
CCOC(=O)c1c(NCCN2CCCCC2)n(-c2ccccc2)c(=S)n(-c2ccccc2)c1=O,inactive,≥ 94,85.4,
COC(=O)c1c(NCCN(C)C)n(-c2ccccc2)c(=S)n(-c2ccccc2)c1=O,inactive,≥ 94,3.32,
CC(C)OC(=O)c1c(NCCN(C)C)n(-c2ccccc2)c(=S)n(-c2ccccc2)c1=O,inactive,≥ 94,0.18,Activity [7]: inactive
CCOC(=O)c1c(NCCC2CCCN2C)n(-c2ccccc2)c(=S)n(-c2ccccc2)c1=O (stereo unspecified),inactive,≥ 94,1.61,Activity [8]: inactive; Activity [9]: inactive
